Data on 24 molecules can be found in ChEMBL document CHEMBL1140556, “Design, structure-activity relationship, and pharmacokinetic profile of pyrazole-based indoline factor Xa inhibitors” (Bioorg Med Chem Lett, 2007).

One data set deals with Coagulation factor X (Homo sapiens, UniProt P00742). As to the kind of experiment: Inhibition of human factor 10a. The procedure, abridged: (§1)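 Ki values were measured against the purified human enzymes.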
Another data set concerns the target Trypsin (Homo sapiens, UniProt P07477+P07478+P35030). As to the kind of experiment: Inhibition of human trypsin. Type of data set: protein assay. The procedure, abridged: as §1
Another data set concerns the target Prothrombin (Homo sapiens, UniProt P00734). As to the kind of experiment: Inhibition of human thrombin.
In the next data set the test system is Plasma. As to the kind of experiment: Anticoagulant potency in human plasma assessed as concentration required to double prothrombin time. Type of data set: functional.
Data set [1] can be described thus: Clearance in dog at 0.5 mg/kg, iv and 0.2 mg/kg, po. Type of data set: ADME, organism-based, Canis lupus familiaris. As to conditions: in vivo. The procedure, abridged:
(§2)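 Cassette (N-in-1) dosing, with compounds given together at 0.5 mg/kg iv and 0.2 mg/kg po; one animal per route (n = 1). Clearance, steady-state volume of distribution, oral half-life and oral bioavailability (F%) were derived from plasma levels.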

Data set [2] is described as follows: (§3) Volume of distribution at steady state in dog at 0.5 mg/kg, iv and 0.2 mg/kg, po. Conditions: in vivo, read-out: Vdss. Type of data set: ADME, organism-based, Canis lupus familiaris. The procedure, abridged:
as §2

The subject of the next data set is Canis familiaris. The data set is described as §3. Conditions: in vivo. Type of data set: ADME, organism-based, Canis lupus familiaris. An outline of the steps: as §2
A short description of data set [3]: Apparent permeability across Caco-2 cells. Conditions: human. Type of data set: ADME, cell-based. (In general: Passage across Caco-2 layers is used to estimate intestinal permeability.)
A short description of data set [4]: Half life in dog at 0.2 mg/kg, po. Also noted: dose 0.2 mg/kg, route oral. As to conditions: in vivo. Type of data set: ADME, organism-based, Canis lupus familiaris. An outline of the steps:
as §2

The nature of data set [5]: Oral bioavailability in dog at 0.2 mg/kg. Type of data set: ADME, organism-based, Canis lupus familiaris. Conditions: in vivo. The procedure, abridged: as §2

Structures are written as SMILES.

Sequence of Coagulation factor X (P00742 41-179 limits assumed): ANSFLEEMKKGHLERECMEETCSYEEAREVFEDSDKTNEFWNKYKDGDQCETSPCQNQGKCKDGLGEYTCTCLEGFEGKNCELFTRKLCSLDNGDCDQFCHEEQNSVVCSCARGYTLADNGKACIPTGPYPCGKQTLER
Sequence of Coagulation factor X (P00742 235-488 limits assumed): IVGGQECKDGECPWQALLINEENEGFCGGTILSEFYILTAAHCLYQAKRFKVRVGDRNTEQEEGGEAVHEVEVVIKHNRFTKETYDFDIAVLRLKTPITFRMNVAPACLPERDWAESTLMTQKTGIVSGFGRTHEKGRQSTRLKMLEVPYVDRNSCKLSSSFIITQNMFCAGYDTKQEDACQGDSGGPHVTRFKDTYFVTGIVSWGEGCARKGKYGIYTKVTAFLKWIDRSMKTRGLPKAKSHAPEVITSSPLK

What is called Ki is the dissociation constant of the complex between target and ligand, obtained from inhibition or displacement. Read a low Ki as a stronger hold on the target. `NC(=O)c1cc(C(=O)N2CCc3ccc(N4CCCCCC4=O)cc32)n(-c2ccc3onc(N)c3c2)n1` had an inhibition constant (Ki) on Coagulation factor X of 1100 nM.
Regarding `CS(=O)(=O)c1ccccc1-c1ccc(NC(=O)c2cc(C(F)(F)F)nn2-c2ccc3onc(N)c3c2)c(F)c1`, the inhibitory constant (Ki) on Trypsin is reported as above 5200 nM.
Turning to `CS(=O)(=O)c1ccccc1-c1ccc2c(c1)CCN2C(=O)c1cc(C(F)(F)F)nn1-c1ccc2onc(N)c2c1`, the inhibition constant (Ki) is 1.5 nM at Coagulation factor X, above 21000 nM at Prothrombin and above 2500 nM at Trypsin. Also, the Activity with Plasma is 26 µM.
For the molecule `Nc1noc2ccc(-n3nc(C(F)(F)F)cc3C(=O)N3CCc4cc(-c5ccccc5CN5CCCC5)ccc43)cc12`, the inhibition constant (Ki) on Coagulation factor X is 4.9 nM; at Prothrombin, 15000 nM; on Trypsin it was above 40000 nM. The molecule further gave a clearance in data set [1] of 123 mL/min/kg. In [2], the Vd is 20 L/kg.
Consider `CS(=O)(=O)c1ccccc1-c1ccc2c(c1)CCCN2C(=O)c1cc(C(F)(F)F)nn1-c1ccc2onc(N)c2c1`, for which the inhibition constant Ki on Coagulation factor X was 2000 nM; at Prothrombin, above 6300 nM; at Trypsin, above 4200 nM.
Regarding `CN(C)CC(=O)N(C)c1ccc2c(c1)N(C(=O)c1cc(C(N)=O)nn1-c1ccc3onc(N)c3c1)CC2`, the affinity at Coagulation factor X, expressed as Ki, was 350 nM.
Molecule `CN(C)Cc1nccn1-c1ccc(NC(=O)c2cc(C(F)(F)F)nn2-c2ccc3onc(N)c3c2)c(F)c1` [RAZAXABAN] showed a clearance in data set [1] of 18.3 mL/min/kg. The molecule further returned a Vdss in the data set with Canis familiaris of 3.4 L/kg.
On Coagulation factor X, `CS(=O)(=O)c1ccccc1-c1ccc2c(c1)N(C(=O)c1cc(C(N)=O)nn1-c1ccc3onc(N)c3c1)CC2` returned a Ki of 1400 nM.
With `CN(C)Cc1ccccc1-c1ccc2c(c1)CCN2C(=O)c1cc(C(F)(F)F)nn1-c1ccc2onc(N)c2c1`, the inhibition constant Ki on Coagulation factor X is 19 nM; at Prothrombin it was 19200 nM.
For `CS(=O)(=O)c1ccccc1-c1ccc2c(c1)CCN2C(=O)c1cc(C(N)=O)nn1-c1ccc2onc(N)c2c1`, the inhibition constant (Ki) is 0.82 nM at Coagulation factor X and above 20000 nM on Prothrombin. The Activity with Plasma came to 41 µM.
As for `CS(=O)(=O)c1ccccc1-c1ccc2c(c1)C(=O)CCN2C(=O)c1cc(C(F)(F)F)nn1-c1ccc2onc(N)c2c1`, the Ki at Coagulation factor X was 500 nM; on Prothrombin, above 21000 nM; on Trypsin, above 4200 nM.
What is called Papp is a coefficient for how fast a substance crosses the barrier. For `NC(=O)c1cc(C(=O)N2CCc3cc(-c4ccccc4CN4CCCC4)ccc32)n(-c2ccc3onc(N)c3c2)n1`, at Coagulation factor X, affinity was put at a Ki of 0.63 nM. Moreover, the Activity in the data set with Plasma was found to be 2.1 µM. Further, the Papp in data set [3] was 0.7 ×10⁻⁶ cm/s. Moreover, the clearance in data set [1] is 59.5 mL/min/kg. Besides, the Vd in data set [2] was determined as 6.2 L/kg.
By half-life is commonly meant the time in which the quantity being followed falls by half. Read a low half-life as rapid decline. As a reminder, the bioavailability is dose-corrected exposure relative to a reference, in per cent. With `Nc1noc2ccc(-n3nc(C(F)(F)F)cc3C(=O)N3CCc4cc(-c5ccccc5S(N)(=O)=O)ccc43)cc12`, the Ki at Coagulation factor X is 2.7 nM; at Prothrombin it was above 21000 nM; at Trypsin it was above 2500 nM. For the same molecule, the Activity in the data set with Plasma is 28 µM. This molecule showed a clearance in data set [1] of 10.5 mL/min/kg. In data set [2], the Vd came out at 2 L/kg. Besides, the half-life in data set [4] was 4 h. Also, the bioavailability in [5] turned out to be 66%.
Turning to `CS(=O)(=O)c1ccccc1-c1ccc2c(c1)OCCN2C(=O)c1cc(C(F)(F)F)nn1-c1ccc2onc(N)c2c1`, the inhibition constant Ki is 71 nM on Coagulation factor X and above 21000 nM on Prothrombin.
For the molecule `CS(=O)(=O)c1ccccc1-c1ccc2c(c1)C(O)CCN2C(=O)c1cc(C(F)(F)F)nn1-c1ccc2onc(N)c2c1` (racemic), the figures for the Ki on Coagulation factor X, at Prothrombin and on Trypsin were 1400 nM, above 6300 nM and above 4200 nM, respectively.
`CN(C)Cc1nccn1-c1ccc2c(c1)CCN2C(=O)c1cc(C(N)=O)nn1-c1ccc2onc(N)c2c1` gave an inhibition constant Ki on Coagulation factor X of 2.2 nM.
The same measure, in the same setting: the value for `NC(=O)c1cc(C(=O)N2CCc3cc(N4CCCCCC4=O)ccc32)n(-c2ccc3onc(N)c3c2)n1` was 15 nM.
In the case of `NC(=O)c1cc(C(=O)N2CCc3cc(-n4ccccc4=O)ccc32)n(-c2ccc3onc(N)c3c2)n1`, at Coagulation factor X, the Ki turned out to be 0.2 nM. In the data set with Plasma, the Activity came to 1.9 µM. In addition, the apparent permeability (Papp) in [3] was determined as 0.1 ×10⁻⁶ cm/s.
As for `Nc1noc2ccc(-n3nc(C(F)(F)F)cc3C(=O)N3CCCCc4cc(-c5ccccc5S(N)(=O)=O)ccc43)cc12`, the values for the Ki at Coagulation factor X, on Prothrombin and on Trypsin were 3400 nM, above 6300 nM and above 4200 nM, respectively.
As for `CN(C)Cc1ccccc1-c1ccc2c(c1)CCN2C(=O)c1cc(C(N)=O)nn1-c1ccc2onc(N)c2c1`, the inhibitory constant (Ki) at Coagulation factor X was 1 nM; on Trypsin, above 20000 nM. The Activity in the data set with Plasma came to 3 µM. Moreover, the apparent permeability coefficient (Papp) in data set [3] was 0.3 ×10⁻⁶ cm/s.
Turning to `CN(C)CC(=O)N(C)c1ccc2c(c1)CCN2C(=O)c1cc(C(N)=O)nn1-c1ccc2onc(N)c2c1`, the inhibitory constant (Ki) at Coagulation factor X amounted to 6.8 nM.
Molecule `NC(=O)c1cc(C(=O)N2CCc3cc(N4CCCCC4=O)ccc32)n(-c2ccc3onc(N)c3c2)n1` returned a Ki on Coagulation factor X of 2.4 nM. Moreover, the Activity in the data set with Plasma was 3.3 µM. For the same molecule, the Papp in [3] came out at 0.1 ×10⁻⁶ cm/s. In data set [1], this molecule had a clearance of 3.67 mL/min/kg. Moreover, the Vd in [2] was 0.2 L/kg. Further, the half-life in data set [4] is 1.6 h. The molecule further registered a bioavailability in data set [5] of 6%.
On to `CN(Cc1nccn1-c1ccc2c(c1)CCN2C(=O)c1cc(C(N)=O)nn1-c1ccc2onc(N)c2c1)S(C)(=O)=O`, for which the Ki on Coagulation factor X is 6.9 nM.
Regarding `CC(=O)N(C)Cc1nccn1-c1ccc2c(c1)CCN2C(=O)c1cc(C(N)=O)nn1-c1ccc2onc(N)c2c1`, the Ki on Coagulation factor X is 4.8 nM. The Ki values of the last two molecules are within 1.5-fold of each other.
